In ChEMBL document CHEMBL1144733, “Design and synthesis of nitrate esters of aromatic heterocyclic compounds as pharmacological preconditioning agents” (2008) one finds Activity data, which are given here for four compounds.

Activity calls are given as the source filed them. The rule behind the calls is not given here.

Test [1] deals with Oryctolagus cuniculus. The test is described as follows: Cardioprotective effect in New Zealand white rabbit assessed as reduction of infract size at 1.3 mg/kg, iv administered before 30 mins of ischemia and 3 hrs of reperfusion relative to control. The test is classed as functional. Set-up: scale not given: the % may be the effect or the level left. The method in brief:
(§1)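 Anesthetized (pentobarbital 30 mg/kg iv), ventilated male rabbits; regional myocardial ischemia 30 min, reperfusion 3 h. Total 1.3 mg/kg split into two iv boluses in 0.2 ml DMSO + 0.8 ml saline, 40 min and 1 min before ischemia; controls got vehicle. Microspheres delineated risk zone; 3 mm slices stained with 1% TTC, 20 min, 37 C; infarct/risk volume ratio (%). n = 5-10 per group.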

In test [2] the test system is Oryctolagus cuniculus. The test is described as follows: Cardioprotective effect in New Zealand white rabbit assessed as reduction of infract size at 1.3 mg/kg, iv administered before 30 mins of ischemia and 3 hrs of reperfusion in presence of mitoKATP blocker 5-hydroxydecanoic acid relative to control. The class given is functional. Set-up: scale not given: the % may be the effect or the level left. Summed up:
as §1

For test [3], the system named is Oryctolagus cuniculus. The experiment in a line: Decrease in MDA level in New Zealand white rabbit at 1.3 mg/kg, iv after 20 mins of reperfusion relative to control. The class given is functional, organism-based. More on the design: dose 1.3 mg/kg. The method in brief: (§2)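 Rabbit plasma sampled at baseline, 20 min ischemia, and 1 and 20 min reperfusion after 1.3 mg/kg iv (two boluses). MDA by N-methyl-2-phenyl-indole colorimetric kit: 0.2 ml plasma plus reagent and HCl, 45 C for 60 min, centrifuged, A586; MDA standard curve (2-20 lmol/ml); triplicate; mean ± SEM.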

For test [4], the system named is Oryctolagus cuniculus. The test is described as follows: Increase in MDA level in New Zealand white rabbit at 1.3 mg/kg, iv after 20 mins of ischemia relative to control. The test is classed as functional, organism-based. Set-up: dose 1.3 mg/kg. The method in brief:
as §2

Test [5] has as its system Oryctolagus cuniculus. The test is described as follows: Increase in circulating cGMP level in New Zealand white rabbit at 1.3 mg/kg, iv after 20 mins of ischemia by enzyme immunoassay relative to control. Set-up: dose 1.3 mg/kg. The test is classed as functional, organism-based. Summed up: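 Plasma from rabbits dosed 1.3 mg/kg iv (40 and 1 min pre-ischemia) drawn at 20 min of sustained ischemia. cGMP by competitive enzyme immunoassay: alkaline phosphatase-cGMP conjugate plus polyclonal antibody, 2 h at 25 C shaking, p-nitrophenyl phosphate 1 h, read 450 nm corrected at 550 nm; concentration from standard curve.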

Test [6] has as its system Oryctolagus cuniculus. The test is described as follows: Cardioprotective effect in New Zealand white rabbit assessed as reduction of infract size at 1.3 mg/kg, iv administered before 30 of mins ischemia and 3 hrs of reperfusion in presence of adenosine receptor blocker 8-(p-sulfonyl) theophylline relative to control. The test is classed as functional. Set-up: scale not given: the % may be the effect or the level left. Summed up:
as §1

On to `O=C(NCCO[N+](=O)[O-])c1cc2ccccc2[nH]1`, for which the Activity in the test with Oryctolagus cuniculus [1] is recorded as 20.5%; in the test with Oryctolagus cuniculus [2], 40.12%. Besides, the result in the test on Oryctolagus cuniculus [3], with Oryctolagus cuniculus [4] and with Oryctolagus cuniculus [5] was Active.

`O=C(NCCO[N+](=O)[O-])c1ccc2ccccc2n1`: the Activity with Oryctolagus cuniculus [1] was found to be 22.4%. The outcome with Oryctolagus cuniculus [3], in the test on Oryctolagus cuniculus [4] and in the test on Oryctolagus cuniculus [5] was Active.

As to `O=[N+]([O-])OCCCCCCn1cnc2c(N3CCCCC3)ncnc21`, the Activity in the test on Oryctolagus cuniculus [1] was determined as 19.8%; in the test with Oryctolagus cuniculus [2], 21.9%; in the test with Oryctolagus cuniculus [6], 28.03%. The outcome in the test with Oryctolagus cuniculus [3] was Active.

Consider `O=[N+]([O-])OCCCCCCCCCCCn1cnc2c(N3CCCCC3)ncnc21`, for which the result in the test on Oryctolagus cuniculus [3] and in the test on Oryctolagus cuniculus [5] was Active.
